Measurements: ChEMBL document CHEMBL2375275, “Design and synthesis of novel chromenone derivatives as interleukin-5 inhibitors” (Bioorg Med Chem, 2013)

Target: T1, Interleukin-5 (Mus musculus) (UniProt P04401)
T1 sequence (whole entry): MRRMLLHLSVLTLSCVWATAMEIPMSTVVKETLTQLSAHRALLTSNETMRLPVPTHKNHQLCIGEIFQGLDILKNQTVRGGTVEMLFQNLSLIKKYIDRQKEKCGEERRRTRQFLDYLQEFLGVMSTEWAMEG
Experiment: Inhibition interleukin-5 in mouse Y16 cells at 30 uM after 48 hrs by WST-1 assay
Type: cell-based
Method in brief: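 IL-5-dependent pro-B Y16 cells stimulated with 3 U/mL mIL-5 and incubated 48 h with or without sample; cell metabolism read by WST-1 as proliferation index.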

| inhibition [%] | SMILES |
| --- | --- |
| 94 | O=c1c(CCC(O)c2ccc(F)cc2)coc2cccc(OCC3CCCCC3)c12 (centres undefined) |
| 93 | O=C(CCc1coc2cccc(OCC3CCCCC3)c2c1=O)c1ccc(F)cc1 |
| 6.6 | CC(C)(C)c1ccc(C(O)CCc2coc3cccc(OCC4CCCCC4)c3c2=O)cc1 (centres undefined) |
| 13.5 | Cc1ccc(C(O)CCc2coc3cccc(OCC4CCCCC4)c3c2=O)cc1 (centres undefined) |
| 94 | COc1ccc(C(O)CCc2coc3cccc(OCC4CCCCC4)c3c2=O)cc1 (centres undefined) |
| 94 | N#Cc1ccc(C(O)CCc2coc3cccc(OCC4CCCCC4)c3c2=O)cc1 (centres undefined) |
| 6.7 | CC(C)(C)c1ccc(C(=O)CCc2coc3cccc(OCC4CCCCC4)c3c2=O)cc1 |
| 94 | O=c1c(CCC(O)c2ccc(Cl)c(Cl)c2)coc2cccc(OCC3CCCCC3)c12 (centres undefined) |
| 55 | O=c1c(CCC(O)c2ccc(C(F)(F)F)cc2)coc2cccc(OCC3CCCCC3)c12 (centres undefined) |
| 94 | O=c1c(CCC(O)c2ccc(O)cc2)coc2cccc(OCC3CCCCC3)c12 (centres undefined) |
| 5.3 | O=C(CCc1coc2cccc(OCC3CCCCC3)c2c1=O)c1ccc(C(F)(F)F)cc1 |
| 94 | O=c1c(CCC(O)c2ccc(Cl)cc2)coc2cccc(OCC3CCCCC3)c12 (centres undefined) |
| 86 | O=c1c(CCC(O)c2ccc3ccccc3c2)coc2cccc(OCC3CCCCC3)c12 (centres undefined) |
| 94 | O=c1c(CCC(O)c2ccccc2)coc2cccc(OCC3CCCCC3)c12 (centres undefined) |

More lines, now with the values behind:

| SMILES | inhibition [%] |
| --- | --- |
| O=C(CCc1coc2cccc(OCC3CCCCC3)c2c1=O)c1ccc(O)cc1 | 80 |
| COc1ccc(C(=O)CCc2coc3cccc(OCC4CCCCC4)c3c2=O)cc1 | 91 |
| O=C(CCc1coc2cccc(OCC3CCCCC3)c2c1=O)c1ccccc1 | 12.3 |
| O=C(CCc1coc2cccc(OCC3CCCCC3)c2c1=O)c1ccc2ccccc2c1 | 10 |
| O=C(CCc1coc2cccc(OCC3CCCCC3)c2c1=O)c1ccc(Cl)c(Cl)c1 | 68 |
| COc1ccc(C(=O)CCC2COc3cccc(OCC4CCCCC4)c3C2=O)cc1 (centres undefined) | 34 |
| N#Cc1ccc(C(=O)CCc2coc3cccc(OCC4CCCCC4)c3c2=O)cc1 | 93 |
| Cc1ccc(C(=O)CCc2coc3cccc(OCC4CCCCC4)c3c2=O)cc1 | 70 |
| O=C(CCC1COc2cccc(OCC3CCCCC3)c2C1=O)c1ccc(Cl)c(Cl)c1 (centres undefined) | 40 |
| O=C(CCc1coc2cccc(OCC3CCCCC3)c2c1=O)c1ccc(Cl)cc1 | 94 |
